Data taken from ChEMBL document CHEMBL4680229, “Design, synthesis and bioactivity study of N-salicyloyl tryptamine derivatives as multifunctional agents for the treatment of neuroinflammation” (Eur J Med Chem, 2020).
The source made the active and inactive calls. The calls are words filed in the database; no cut-off is given here.

Experiments:
C6 [1] = assay: Cytotoxicity against rat C6 cells assessed as reduction in cell viability after 24 hrs by MTT assay; assay type: cell-based; conditions: C6, 24 h
In short: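 C6 or BV2 cells seeded at 1–5×10^5 per well; after 12 h exposed to 0, 6.25, 12.5, 25, 50 or 100 μM (final, DMSO <0.4%) for 24 h. MTT added for 4 h, dissolved in DMSO, read at 570 nm. IC50 as mean of three independent experiments run in triplicate.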

[2] = Inhibition of LPS-induced NO production in mouse BV-2 cells incubated for 24 hrs by Griess reagent based assay; assay type: functional, cell-based; conditions: BV-2, 24 h
In short: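 BV2 cells at 5×10^5 cells/mL, LPS 1 μg/mL plus compound at 2.5–40 μM final for 24 h. Supernatant nitrite measured with Griess reagent for 15 min at room temperature in the dark, 540 nm, against a NaNO2 standard curve; IC50 from three repeats.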

[3] = Antioxidant activity assessed as DPPH radical scavenging activity incubated for 30 mins; assay type: functional
In short: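 Compound in ethanol at 2.5–40 μM final, mixed 1:1 with 700 μmol/L ethanolic DPPH; 30 min in the dark at room temperature, absorbance at 515 nm. Serotonin used as standard; EC50 from three independent experiments.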

BV-2 [4] = assay: Inhibition of LPS-induced TNFalpha production in mouse BV-2 cells after 24 hrs by ELISA; assay type: functional, cell-based; conditions: dose 10-40 µM
In short: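 BV2 cells at 5×10^5 cells/mL stimulated with LPS 1 μg/mL; compound at 10, 20 or 40 μM final for 24 h, DMSO in blanks. Supernatant TNF-α and IL-10 measured by sandwich ELISA and PGE2 by competitive ELISA, OD at 450 nm; at least three independent experiments.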

C6 [5] = assay: Inhibition of LPS-induced TNFalpha production in rat C6 cells after 24 hrs by ELISA; assay type: functional, cell-based; conditions: dose 10-40 µM
In short: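 C6 cells at 5×10^5 cells/mL stimulated with LPS 10 μg/mL; compound at 10, 20 or 40 μM final for 24 h. Supernatant TNF-α measured by sandwich ELISA at 450 nm; at least three independent experiments.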

BV-2 [6] = assay: Antiinflammatory activity against LPS-induced mouse BV-2 cells assessed as decrease in INOS protein expression at 40 uM after 24 hrs by Western blot analysis relative to control; assay type: functional; design: scale not given: the % may be the effect or the level left
In short: (§1)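 BV2 cells in DMEM with 10% FBS; LPS 1 μg/mL plus compound at 10, 20 or 40 μM final for 24 h. Lysates in RIPA with 1 mM PMSF; 30 μg protein on 8% SDS-PAGE and blotted for iNOS and COX-2, GAPDH as reference; ECL detection and densitometry; at least three independent experiments.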

BV-2 [7] = assay: Antiinflammatory activity against LPS-induced mouse BV-2 cells assessed as decrease in COX2 protein expression at 40 uM after 24 hrs by Western blot analysis; assay type: functional, cell-based; in short: as §1
BV-2 [8] = assay: Antiinflammatory activity against LPS-induced mouse BV-2 cells assessed as decrease in COX2 protein expression after 24 hrs by Western blot analysis; assay type: functional, cell-based; conditions: BV-2, 24 h; in short: as §1
C6 [9] = assay: Antiinflammatory activity against LPS-induced rat C6 cells assessed as decrease in GFAP protein expression at 20 uM after 24 hrs by DAPI staining based confocal laser microscopic method; assay type: functional, cell-based
In short: (§2)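 Cells on glass slides with compound at 20 μM final for 24 h: C6 with LPS 10 μg/mL stained for GFAP, BV2 with LPS 1 μg/mL stained for Iba-1. Fixed in 4% paraformaldehyde, blocked in 1% BSA/0.3% Triton X-100, primary antibody 1:100 overnight at 4 °C, secondary 1:200, DAPI mount, confocal imaging. Intensity given as % of LPS group, n = 3.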

BV-2 [10] = assay: Antiinflammatory activity against LPS-induced mouse BV-2 cells assessed as decrease in iba-1 protein expression at 20 uM after 24 hrs by DAPI staining based confocal laser microscopic method; assay type: functional, cell-based; in short: as §2
Mus musculus [11] = assay: Antiinflammatory activity against LPS-induced hippocampal neuroinflammatory Kunming mouse model assessed as reduction in GFAP level in hippocampus at 50 mg/kg, ip administered bid for 6 days by DAPI staining based microscopic method; assay type: functional, organism-based; conditions: time 6.0 day
Mus musculus [12] = assay: Antiinflammatory activity against LPS-induced hippocampal neuroinflammatory Kunming mouse model assessed as reduction in iba-1 level in hippocampus at 50 mg/kg, ip administered bid for 6 days by DAPI staining based microscopic method; assay type: functional, organism-based; conditions: time 6.0 day
Mus musculus [13] = assay: Antiinflammatory activity against LPS-induced hippocampal neuroinflammatory Kunming mouse model assessed as reduction in GFAP level in hippocampus at 50 mg/kg, ip administered bid for 6 days by Western blot analysis; assay type: functional, organism-based; conditions: time 6.0 day
Mus musculus [14] = assay: Antiinflammatory activity against LPS-induced hippocampal neuroinflammatory Kunming mouse model assessed as reduction in iba-1 level in hippocampus at 50 mg/kg, ip administered bid for 6 days by Western blot analysis; assay type: functional, organism-based; conditions: time 6.0 day
[15] = Toxicity in LPS-induced hippocampal neuroinflammatory Kunming mouse model assessed as death at 50 mg/kg, ip administered bid for 6 days […]; assay type: organism-based; conditions: in vivo, 144 h, time 6 day
In short: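 Male Kunming mice (8 weeks, 20–25 g, n = 10/group) were anaesthetised with i.p. chloral hydrate, then given LPS (3 μL of 10 mg/mL) into the lateral ventricle at 0.5 μL/min; sham mice received 3 μL saline. Compound was then given i.p. at 50 mg/kg in saline with 1% methyl cellulose for six consecutive days. Behaviour and deaths were recorded, and hippocampal slices were Nissl-stained.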

Mus musculus [16] = assay: Antiinflammatory activity against LPS-induced hippocampal neuroinflammatory Kunming mouse model assessed as increase in integral neurons at 50 mg/kg, ip administered bid for 6 days by Nissl staining based microscopic method; assay type: functional, organism-based; conditions: time 6.0 day
[17] = Toxicity in Kunming mouse assessed as changes in heart at 1000 mg/kg, po after 14 days; assay type: organism-based; conditions: in vivo, 336 h, time 14 day
In short: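 Mice, five male and five female, given a single oral dose of 1000 mg/kg and observed for behaviour for 14 days. Heart, liver, kidney and stomach then examined grossly and after H&E staining, compared with vehicle controls.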

[18] = Tmax in Sprague-Dawley rat at 50 mg/kg, ip up to 24 hrs by LC-MS analysis; assay type: ADME, organism-based; conditions: in vivo
In short: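 Male Sprague-Dawley rats, six per group, single 50 mg/kg intraperitoneal dose; parameters derived by non-compartmental analysis using the linear trapezoidal method; mean ± SD, n = 6.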

For Cc1ccc(C(=O)NCCc2c[nH]c3ccccc23)c(O)c1, the IC50 (C6 [1]) was over 100 µM, the IC50 [2] was 4.94 µM and the EC50 [3] was 25.2 µM. The inhibition (BV-2 [4]) was “Dose-dependent effect”, the inhibition (C6 [5]) was “Dose-dependent effect” and the Activity (BV-2 [6]) was 100%. For the same compound, the Activity (BV-2 [7]) was “inactive”, the IC50 (BV-2 [8]) was over 40 µM and the Activity (C6 [9]) was “Active”. The Activity (BV-2 [10]) was “Active”, the Activity (Mus musculus [11]) was “Active” and the Activity (Mus musculus [12]) was “Active”. For the same compound, the Activity (Mus musculus [13]) was “Active”, the Activity (Mus musculus [14]) was “Active” and the Activity [15] was “Non-Toxic”. For the same compound, the Activity (Mus musculus [16]) was “Active”, the Activity [17] was “Non-Toxic” and the Tmax [18] was 11.4 min.

Compound O=C(NCCc1c[nH]c2ccc(O)cc12)c1ccccc1Nc1ccccc1 has an IC50 (C6 [1]) of over 100 µM, an IC50 [2] of 37.2 µM and an EC50 [3] of 3.82 µM. The inhibition (C6 [5]) was “Dose-dependent effect”, the Activity (BV-2 [6]) was “inactive” and the Activity (BV-2 [7]) was “Active”. For the same compound, the Activity (C6 [9]) was “Active”, the Activity (BV-2 [10]) was “Active” and the Activity (Mus musculus [11]) was “Active”. The Activity (Mus musculus [13]) was “Active”, the Activity [15] was “Non-Toxic” and the Activity (Mus musculus [16]) was “Active”. The Activity [17] was “Non-Toxic” and the Tmax [18] was 55.2 min.
